The values that follow come from ChEMBL document CHEMBL3525985, “Regiospecificity and stereospecificity of human UDP-glucuronosyltransferases in the glucuronidation of estriol, 16-epiestriol, 17-epiestriol, and 13-epiestradiol” (Drug Metab Dispos, 2013).

Format in all cases: ADME
Data set [1] deals with T1, UDP-glucuronosyltransferase 1A1 (Homo sapiens, UniProt P22309).
T1 sequence (P22309 whole entry): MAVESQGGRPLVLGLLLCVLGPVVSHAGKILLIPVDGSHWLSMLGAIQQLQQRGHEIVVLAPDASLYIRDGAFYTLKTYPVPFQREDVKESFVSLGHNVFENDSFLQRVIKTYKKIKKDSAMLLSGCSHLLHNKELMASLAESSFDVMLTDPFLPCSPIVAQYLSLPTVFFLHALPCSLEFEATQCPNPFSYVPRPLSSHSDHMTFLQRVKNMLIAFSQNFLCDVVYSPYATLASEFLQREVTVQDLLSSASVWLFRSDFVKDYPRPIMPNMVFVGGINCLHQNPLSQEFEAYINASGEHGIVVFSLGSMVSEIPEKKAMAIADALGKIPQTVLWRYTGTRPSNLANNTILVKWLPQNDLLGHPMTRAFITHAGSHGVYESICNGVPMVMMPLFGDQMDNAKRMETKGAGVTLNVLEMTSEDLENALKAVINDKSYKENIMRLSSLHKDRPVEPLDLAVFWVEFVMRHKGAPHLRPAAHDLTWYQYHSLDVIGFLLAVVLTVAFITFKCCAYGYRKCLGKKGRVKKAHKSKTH
Nature of the data set: Drug metabolism assessed as recombinant human C-terminal His-tagged UGT1A1-mediated 17-epiestriol-3-glucuronide formation at 200 uM after 15 to 60 mins by HPLC analysis in presence of UDPGA. The following applies: recombinant enzyme. In a few lines: (§1)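 Screening at a single substrate concentration of 200 μM, in triplicate. The reaction used 5 or 50 µg of UGT-enriched insect cell membranes in 50 mM phosphate pH 7.4 with 10 mM MgCl₂ and 5 mM UDPGA, 10% final DMSO. Incubation was 15–60 min at 37°C. Perchloric acid stopped the reaction and supernatants were analysed by HPLC. Controls lacked UDPGA. Rates were normalized to relative UGT expression level.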

In data set [2] the target is T1, UDP-glucuronosyltransferase 1A1. The experiment in a line: Drug metabolism assessed as recombinant human C-terminal His-tagged UGT1A1-mediated estradiol-3-glucuronide formation at 200 uM after 15 to 60 mins by HPLC analysis in presence of UDPGA. The following applies: recombinant enzyme. A digest of the protocol: as §1
Data set [3] concerns the target T2, UDP-glucuronosyltransferase 1A4 (Homo sapiens, UniProt P22310).
T2 sequence (P22310 whole entry): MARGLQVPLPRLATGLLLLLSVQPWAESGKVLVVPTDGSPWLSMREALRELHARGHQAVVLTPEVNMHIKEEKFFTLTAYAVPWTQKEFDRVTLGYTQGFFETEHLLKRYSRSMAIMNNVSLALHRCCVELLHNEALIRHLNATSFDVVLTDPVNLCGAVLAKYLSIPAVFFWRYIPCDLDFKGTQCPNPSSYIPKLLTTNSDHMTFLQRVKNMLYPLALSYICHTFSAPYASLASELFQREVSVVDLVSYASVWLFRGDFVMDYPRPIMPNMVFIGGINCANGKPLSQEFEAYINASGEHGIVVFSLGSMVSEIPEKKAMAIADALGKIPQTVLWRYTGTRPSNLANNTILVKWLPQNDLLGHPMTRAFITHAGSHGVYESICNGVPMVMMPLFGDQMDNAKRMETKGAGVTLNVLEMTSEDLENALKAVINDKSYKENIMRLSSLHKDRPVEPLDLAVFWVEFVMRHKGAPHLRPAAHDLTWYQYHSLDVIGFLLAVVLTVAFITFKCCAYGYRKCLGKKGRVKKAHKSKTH
Nature of the data set: Drug metabolism assessed as recombinant human C-terminal His-tagged UGT1A4-mediated estradiol-17-glucuronide formation at 200 uM after 15 to 60 mins by HPLC analysis in presence of UDPGA. The following applies: recombinant enzyme. A digest of the protocol: as §1

The target of data set [4] is T3, UDP-glucuronosyltransferase 2B17 (Homo sapiens, UniProt O75795).
T3 sequence (O75795 whole entry): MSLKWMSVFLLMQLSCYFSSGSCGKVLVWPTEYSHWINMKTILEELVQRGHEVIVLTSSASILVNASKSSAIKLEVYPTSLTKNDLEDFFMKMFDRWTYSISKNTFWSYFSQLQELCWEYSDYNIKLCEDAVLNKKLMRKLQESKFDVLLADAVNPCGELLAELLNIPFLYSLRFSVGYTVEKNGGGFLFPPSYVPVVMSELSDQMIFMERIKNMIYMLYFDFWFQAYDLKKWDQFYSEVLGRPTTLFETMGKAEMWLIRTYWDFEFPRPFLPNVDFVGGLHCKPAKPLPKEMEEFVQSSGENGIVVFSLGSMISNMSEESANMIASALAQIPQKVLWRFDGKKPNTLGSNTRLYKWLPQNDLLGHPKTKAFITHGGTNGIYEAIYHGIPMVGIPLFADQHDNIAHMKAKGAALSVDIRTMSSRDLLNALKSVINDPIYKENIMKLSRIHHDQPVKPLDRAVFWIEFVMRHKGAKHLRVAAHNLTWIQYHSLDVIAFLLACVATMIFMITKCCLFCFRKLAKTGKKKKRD
The experiment in a line: Drug metabolism assessed as recombinant human C-terminal His-tagged UGT2B17-mediated estradiol-17-glucuronide formation at 200 uM after 15 to 60 mins by HPLC analysis in presence of UDPGA. The conditions noted are these: recombinant enzyme. In a few lines:
as §1

The next data set relates to Liver microsome. Nature of the data set: Drug metabolism in human liver microsomes assessed as estriol-16-glucuronide formation after 15 to 60 mins by Michaelis-Menten equation analysis in presence of UDPGA. In a few lines: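 Pooled human liver microsomes (30 donors), 0.5 or 10 µg, with alamethicin at 5% of total protein. Incubated with 50 mM phosphate pH 7.4, 10 mM MgCl₂, 5 mM UDPGA and 10% DMSO for 15–60 min at 37°C. Each glucuronide regioisomer quantified by HPLC, in triplicate, with substrate consumption at or below 10%.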
In general terms: Liver microsomes are vesicles of endoplasmic reticulum, rich in cytochrome P450 enzymes.

Data set [5] has as its target T4, UDP-glucuronosyltransferase 2A1 (Homo sapiens, UniProt P0DTE4).
T4 sequence (P0DTE4 whole entry): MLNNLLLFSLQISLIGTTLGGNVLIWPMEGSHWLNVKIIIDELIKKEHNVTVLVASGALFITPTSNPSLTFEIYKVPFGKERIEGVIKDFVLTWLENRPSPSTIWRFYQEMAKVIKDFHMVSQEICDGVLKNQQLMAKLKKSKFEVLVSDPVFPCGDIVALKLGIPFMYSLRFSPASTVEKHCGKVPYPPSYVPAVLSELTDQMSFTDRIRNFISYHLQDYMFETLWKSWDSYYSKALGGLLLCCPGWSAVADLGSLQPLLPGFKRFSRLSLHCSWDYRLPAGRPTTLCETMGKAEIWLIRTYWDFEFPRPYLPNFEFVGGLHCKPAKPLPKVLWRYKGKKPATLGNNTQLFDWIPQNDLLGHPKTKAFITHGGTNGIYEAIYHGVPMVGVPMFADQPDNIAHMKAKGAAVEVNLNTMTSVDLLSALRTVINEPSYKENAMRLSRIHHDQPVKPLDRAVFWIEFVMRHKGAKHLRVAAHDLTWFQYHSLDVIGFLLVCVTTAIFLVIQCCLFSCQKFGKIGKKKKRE
Nature of the data set: Drug metabolism assessed as recombinant human C-terminal His-tagged UGT2A1-mediated 13-epiestradiol-3-glucuronide/13-epiestradiol-17-glucuronide formation at 200 uM after 15 to 60 mins by HPLC analysis in presence of UDPGA. The following applies: recombinant enzyme. A digest of the protocol: as §1

`C[C@]12CC[C@@H]3c4ccc(O)cc4CC[C@H]3[C@@H]1C[C@@H](O)[C@H]2O`: the Drug metabolism result in data set [1] is “metabolite_detected”.

In the case of `C[C@]12CC[C@@H]3c4ccc(O)cc4CC[C@H]3[C@@H]1CC[C@@H]2O` [ESTRADIOL], the Drug metabolism result in data set [2], in data set [3] and in data set [4] was “metabolite_detected” in each case.

As to `C[C@]12CC[C@@H]3c4ccc(O)cc4CC[C@H]3[C@@H]1C[C@@H](O)[C@@H]2O` [ESTRIOL], in the data set on Liver microsome, the Km came out at 13 µM and the Vmax stood at 4347 pmol/min/mg.

As to `C[C@@]12CC[C@@H]3c4ccc(O)cc4CC[C@H]3[C@@H]1CC[C@@H]2O`, in data set [5], the Drug metabolism result is listed as “metabolite_detected”.

As usually defined, the Km is the substrate concentration at which the rate is half of its maximum. The term Vmax denotes the rate approached at saturating substrate.
